Experimental data: ChEMBL document CHEMBL1687823, “PA-824 exhibits time-dependent activity in a murine model of tuberculosis” (Antimicrob Agents Chemother, 2011)
The source made the active and inactive calls. The rule behind the calls is not given here.

Columns and labels:
[1] = system: Mycobacterium tuberculosis; assay: fT>MIC for >= 1 log reduction in CFU count in Mycobacterium tuberculosis H37Rv in using simulated dose of at 400 mg assessed as time during compound concentration exceeds MIC of 0.12500 ug/ml assuming 5% unbound compound concentration by one compartment human pharmacokinetic model; type: functional
Procedure, shortened: (§1)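 Human steady-state simulation: one-compartment PK model fitted to patient data, chosen by AIC. Median PK parameters used to simulate total and free concentrations, assuming 5, 7, 10 or 15% unbound, for 100, 200 and 400 mg once daily. Free levels compared with MICs of 0.03125 to 0.25 µg/ml to give %T>MIC; T>MIC is the cumulative percentage of the dosing interval above MIC.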

[2] = system: Mycobacterium tuberculosis; assay: fT>MIC for >= 1 log reduction in CFU count in Mycobacterium tuberculosis H37Rv in using simulated dose of at 100 mg assessed as time during compound concentration exceeds MIC of 0.06250 ug/ml assuming 15% unbound compound concentration by one compartment human pharmacokinetic model; type: functional
Procedure, shortened: (§2)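 A one-compartment PK model was fitted to human data to get median parameters. It simulated steady-state total and free concentrations for 100, 200 or 400 mg once daily, assuming 5, 7, 10 or 15% unbound drug. Free T>MIC was computed against MICs of 0.03125–0.25 µg/ml and compared with the mouse-derived T>MIC target for 1-log10 kill.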

[3] = system: Mycobacterium tuberculosis; assay: fT>MIC for >= 1 log reduction in CFU count in Mycobacterium tuberculosis H37Rv in using simulated dose of at 200 mg assessed as time during compound concentration exceeds MIC of 0.06250 ug/ml assuming 5% unbound compound concentration by one compartment human pharmacokinetic model; type: functional; procedure, shortened: as §2
[4] = system: Mycobacterium tuberculosis; assay: fT>MIC for >= 1 log reduction in CFU count in Mycobacterium tuberculosis H37Rv in using simulated dose of at 100 mg assessed as time during compound concentration exceeds MIC of 0.25000 ug/ml assuming 7% unbound compound concentration by one compartment human pharmacokinetic model; type: functional; procedure, shortened: as §2
[5] = system: Mycobacterium tuberculosis; assay: fT>MIC for >= 1 log reduction in CFU count in Mycobacterium tuberculosis H37Rv in using simulated dose of at 100 mg assessed as time during compound concentration exceeds MIC of 0.12500 ug/ml assuming 7% unbound compound concentration by one compartment human pharmacokinetic model; type: functional; procedure, shortened: as §2
[6] = Elimination half life in BALB/c mouse up to 1456 mg/kg, po administered as single dose; type: ADME, organism-based; parameters: route oral; settings: in vivo, read-out: beta t1/2 (converted)
Procedure, shortened: (§3)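 Uninfected 6-week female BALB/c mice received single oral gavage doses of 3–1,458 mg/kg as a cyclodextrin-micelle suspension. Three mice per time point were bled by cardiac puncture under isoflurane at 0.5–120 h. Serum levels were measured by validated HPLC-UV (standards 0.20–50 µg/ml).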

[7] = system: Mycobacterium tuberculosis; assay: fT>MIC for >= 1 log reduction in CFU count in Mycobacterium tuberculosis H37Rv in using simulated dose of at 400 mg assessed as time during compound concentration exceeds MIC of 0.25000 ug/ml assuming 10% unbound compound concentration by one compartment human pharmacokinetic model; type: functional; procedure, shortened: as §1
[8] = system: Mycobacterium tuberculosis; assay: fT>MIC for >= 1 log reduction in CFU count in Mycobacterium tuberculosis H37Rv in using simulated dose of at 100 mg assessed as time during compound concentration exceeds MIC of 0.06250 ug/ml assuming 10% unbound compound concentration by one compartment human pharmacokinetic model; type: functional; procedure, shortened: as §2
[9] = system: Mycobacterium tuberculosis; assay: fT>MIC for >= 1 log reduction in CFU count in Mycobacterium tuberculosis H37Rv in using simulated dose of at 200 mg assessed as time during compound concentration exceeds MIC of 0.25000 ug/ml assuming 7% unbound compound concentration by one compartment human pharmacokinetic model; type: functional; procedure, shortened: as §2
[10] = system: Mycobacterium tuberculosis; assay: fT>MIC for >= 1 log reduction in CFU count in Mycobacterium tuberculosis H37Rv in using simulated dose of at 100 mg assessed as time during compound concentration exceeds MIC of 0.03125 ug/ml assuming 5% unbound compound concentration by one compartment human pharmacokinetic model; type: functional; procedure, shortened: as §2
[11] = system: Mycobacterium tuberculosis; assay: Antimicrobial activity against Mycobacterium tuberculosis H37Rv infected in BALB/c mouse assessed as bacteriostatic effect at 12.5 mg/kg, po administered as single dose; type: functional, organism-based; parameters: dose 12.5 mg/kg
Mus musculus = assay: Toxicity in BALB/c mouse assessed as adverse effect up to 1456 mg/kg, po administered as single dose; type: organism-based; parameters: route oral; settings: in vivo; procedure, shortened: as §3
[12] = system: Mycobacterium tuberculosis; assay: fT>MIC for >= 1 log reduction in CFU count in Mycobacterium tuberculosis H37Rv in using simulated dose of at 400 mg assessed as time during compound concentration exceeds MIC of 0.12500 ug/ml assuming 15% unbound compound concentration by one compartment human pharmacokinetic model; type: functional; procedure, shortened: as §1
[13] = system: Mycobacterium tuberculosis; assay: fT>MIC for >= 1 log reduction in CFU count in Mycobacterium tuberculosis H37Rv in using simulated dose of at 100 mg assessed as time during compound concentration exceeds MIC of 0.06250 ug/ml assuming 7% unbound compound concentration by one compartment human pharmacokinetic model; type: functional; procedure, shortened: as §2
[14] = system: Mycobacterium tuberculosis; assay: fT>MIC for >= 1 log reduction in CFU count in Mycobacterium tuberculosis H37Rv in using simulated dose of at 100 mg assessed as time during compound concentration exceeds MIC of 0.25000 ug/ml assuming 5% unbound compound concentration by one compartment human pharmacokinetic model; type: functional; procedure, shortened: as §2
[15] = system: Mycobacterium tuberculosis; assay: fT>MIC for >= 1 log reduction in CFU count in Mycobacterium tuberculosis H37Rv in using simulated dose of at 100 mg assessed as time during compound concentration exceeds MIC of 0.25000 ug/ml assuming 10% unbound compound concentration by one compartment human pharmacokinetic model; type: functional; procedure, shortened: as §2
[16] = system: Mycobacterium tuberculosis; assay: fT>MIC for >= 1 log reduction in CFU count in Mycobacterium tuberculosis H37Rv in using simulated dose of at 200 mg assessed as time during compound concentration exceeds MIC of 0.25000 ug/ml assuming 15% unbound compound concentration by one compartment human pharmacokinetic model; type: functional; procedure, shortened: as §2
[17] = system: Mycobacterium tuberculosis; assay: Antitubercular activity against Mycobacterium tuberculosis H37Rv infected in po dosed BALB/c mouse assessed as reduction in log10 CFU count by single dose study; type: functional, organism-based
[18] = system: Mycobacterium tuberculosis; assay: fT>MIC for >= 1 log reduction in CFU count in Mycobacterium tuberculosis H37Rv in using simulated dose of at 200 mg assessed as time during compound concentration exceeds MIC of 0.06250 ug/ml assuming 10% unbound compound concentration by one compartment human pharmacokinetic model; type: functional; procedure, shortened: as §2
[19] = system: Mycobacterium tuberculosis; assay: fT>MIC for >= 1 log reduction in CFU count in Mycobacterium tuberculosis H37Rv in using simulated dose of at 200 mg assessed as time during compound concentration exceeds MIC of 0.03125 ug/ml assuming 15% unbound compound concentration by one compartment human pharmacokinetic model; type: functional; procedure, shortened: as §2
[20] = system: Mycobacterium tuberculosis; assay: Antimicrobial activity against Mycobacterium tuberculosis H37Rv infected in single po dosed BALB/c mouse assessed as reduction in lung CFU count; type: functional
[21] = system: Mycobacterium tuberculosis; assay: fT>MIC for >= 1 log reduction in CFU count in Mycobacterium tuberculosis H37Rv in using simulated dose of at 200 mg assessed as time during compound concentration exceeds MIC of 0.12500 ug/ml assuming 7% unbound compound concentration by one compartment human pharmacokinetic model; type: functional; procedure, shortened: as §2

With `O=[N+]([O-])c1cn2c(n1)OC[C@@H](OCc1ccc(OC(F)(F)F)cc1)C2` [PRETOMANID] the “fT>MIC” value [1] was 46%, the “fT>MIC” value [2] was 67% and the “fT>MIC” value [3] was 46%. The “fT>MIC” value [4] was 0%, the “fT>MIC” value [5] was 0% and the half-life [6] was 4 h. The “fT>MIC” value [7] was 46%, the “fT>MIC” value [8] was 46% and the “fT>MIC” value [9] was 0%. The “fT>MIC” value [10] was 46%, the Activity [11] was “Active” and the Activity (Mus musculus) was “Non-toxic”. The “fT>MIC” value [12] was 100%, the “fT>MIC” value [13] was 0% and the “fT>MIC” value [14] was 0%. The “fT>MIC” value [15] was 0%, the “fT>MIC” value [16] was 6% and the Activity [17] was “Dose-dependent effect”. For the same compound, the “fT>MIC” value [18] was 100%, the “fT>MIC” value [19] was 100% and the MBC [20] was 100 mg/kg. For the same compound, the “fT>MIC” value [21] was 4%.
